“And” between values parts separate entries of the source, which are not always exact repeats. Equal values may be shown once.
Test system: U2OS
Assay: Multiplex assay against U2OS
Type: toxicity, cell-based
Details: human
Method in brief: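 Values for tubulin, mitochondrial-mass and membrane-permeability phenotypes are per cents of cells with healthy nuclei. These cells were identified by CellPathfinder machine-learning gating of live cells that had been stained at seeding with Hoechst33342, BioTracker Green Microtubule Cytoskeleton Dye, MitoTracker Red and Annexin V Alexa Fluor 680 and imaged on a CQ1 microscope at 37°C and 5% CO2 after compound addition. The gating first set Hoechst high-intensity objects apart from normal cells, then split normal cells into healthy, pyknosed or fragmented nuclei, and pyknosed cells into mitotic or apoptotic.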

[1] = 12 h, 1 µM, compound concentration 1 uM
[2] = 12 h, 10 µM, compound concentration 10 uM
[3] = 24 h, 1 µM, compound concentration 1 uM
[4] = 24 h, 10 µM, compound concentration 10 uM
[5] = 48 h, 1 µM, compound concentration 1 uM
[6] = 48 h, 10 µM, compound concentration 10 uM

COC(c1ccccc1)(c1ccccc1)[C@H](Oc1nc(C)cc(C)n1)C(=O)O [AMBRISENTAN]
Population Apoptotic (%) [1]: 95% and 100% | Population Fragmented Nuclei (%) [1]: 26% and 21% | Population Healthy Nuclei (%) [1]: 62% and 72% | Population Hoechst High Intensity Objects (%) [1]: 2% | Population Membrane Permeable-Phenotype (%) [1]: 3% and 8% | Population Mitochondria Different-Phenotype (%) [1]: 0% and 3% | Population Mitotic Cells (%) [1]: 4% and 0% | Population Normal (%) [1]: 97% | Population Pyknosed Nuclei (%) [1]: 10% and 5% | Population Tubulin-Different-Phenotype (%) [1]: 1% | Total Cell Count [1]: 209 and 87 | Population Apoptotic (%) [2]: 61% and 100% | Population Fragmented Nuclei (%) [2]: 28% and 19% | Population Healthy Nuclei (%) [2]: 63% and 72% | Population Hoechst High Intensity Objects (%) [2]: 2% and 0% | Population Membrane Permeable-Phenotype (%) [2]: 4% | Population Mitochondria Different-Phenotype (%) [2]: 2% and 0% | Population Normal (%) [2]: 97% and 99% | Population Pyknosed Nuclei (%) [2]: 7% | Population Tubulin-Different-Phenotype (%) [2]: 1% and 0% | Total Cell Count [2]: 232 and 104 | Population Apoptotic (%) [3]: 95% and 100% | Population Fragmented Nuclei (%) [3]: 27% and 23% | Population Healthy Nuclei (%) [3]: 63% and 66% | Population Hoechst High Intensity Objects (%) [3]: 0% | Population Membrane Permeable-Phenotype (%) [3]: 4% and 1% | Population Mitochondria Different-Phenotype (%) [3]: 1% and 2% | Population Mitotic Cells (%) [3]: 4% and 0% | Population Normal (%) [3]: 99% | Population Pyknosed Nuclei (%) [3]: 8% and 10% | Population Tubulin-Different-Phenotype (%) [3]: 1% | Total Cell Count [3]: 248 and 111 | Population Apoptotic (%) [4]: 84% and 80% | Population Fragmented Nuclei (%) [4]: 25% and 13% | Population Healthy Nuclei (%) [4]: 65% and 77% | Population Hoechst High Intensity Objects (%) [4]: 1% and 0% | Population Membrane Permeable-Phenotype (%) [4]: 7% | Population Mitochondria Different-Phenotype (%) [4]: 2% | Population Mitotic Cells (%) [4]: 16% and 20% | Population Normal (%) [4]: 98% and 100% | Population Pyknosed Nuclei (%) [4]: 9% and 8% | Population Tubulin-Different-Phenotype (%) [4]: 3% and 5% | Total Cell Count [4]: 273 and 115 | Population Apoptotic (%) [5]: 89% and 93% | Population Fragmented Nuclei (%) [5]: 17% | Population Healthy Nuclei (%) [5]: 70% and 72% | Population Hoechst High Intensity Objects (%) [5]: 2% | Population Membrane Permeable-Phenotype (%) [5]: 2% and 0% | Population Mitochondria Different-Phenotype (%) [5]: 1% | Population Mitotic Cells (%) [5]: 10% and 6% | Population Normal (%) [5]: 97% | Population Pyknosed Nuclei (%) [5]: 11% and 10% | Population Tubulin-Different-Phenotype (%) [5]: 0% | Total Cell Count [5]: 333 and 151 | Population Apoptotic (%) [6]: 87% and 81% | Population Fragmented Nuclei (%) [6]: 21% and 13% | Population Healthy Nuclei (%) [6]: 68% and 79% | Population Hoechst High Intensity Objects (%) [6]: 3% and 0% | Population Membrane Permeable-Phenotype (%) [6]: 4% and 2% | Population Mitochondria Different-Phenotype (%) [6]: 2% and 0% | Population Mitotic Cells (%) [6]: 12% and 18% | Population Normal (%) [6]: 96% and 100% | Population Pyknosed Nuclei (%) [6]: 10% and 6% | Population Tubulin-Different-Phenotype (%) [6]: 3% and 2% | Total Cell Count [6]: 388 and 174

CCc1cc2cc(NS(=O)(=O)c3ccc(C#N)cc3)ccc2n(CC)c1=O
Population Apoptotic (%) [1]: 88% and 100% | Population Fragmented Nuclei (%) [1]: 30% and 26% | Population Healthy Nuclei (%) [1]: 60% and 70% | Population Hoechst High Intensity Objects (%) [1]: 3% and 1% | Population Membrane Permeable-Phenotype (%) [1]: 4% and 8% | Population Mitochondria Different-Phenotype (%) [1]: 2% | Population Mitotic Cells (%) [1]: 11% and 0% | Population Normal (%) [1]: 96% and 98% | Population Pyknosed Nuclei (%) [1]: 9% and 3% | Population Tubulin-Different-Phenotype (%) [1]: 2% and 7% | Total Cell Count [1]: 286 and 113 | Population Apoptotic (%) [2]: 66% and 87% | Population Fragmented Nuclei (%) [2]: 28% and 13% | Population Healthy Nuclei (%) [2]: 64% and 80% | Population Hoechst High Intensity Objects (%) [2]: 2% | Population Membrane Permeable-Phenotype (%) [2]: 9% and 6% | Population Mitochondria Different-Phenotype (%) [2]: 3% | Population Mitotic Cells (%) [2]: 33% and 12% | Population Normal (%) [2]: 97% | Population Pyknosed Nuclei (%) [2]: 6% and 5% | Population Tubulin-Different-Phenotype (%) [2]: 4% | Total Cell Count [2]: 220 and 139 | Population Apoptotic (%) [3]: 85% and 88% | Population Fragmented Nuclei (%) [3]: 29% and 16% | Population Healthy Nuclei (%) [3]: 61% and 75% | Population Hoechst High Intensity Objects (%) [3]: 2% and 1% | Population Membrane Permeable-Phenotype (%) [3]: 9% and 7% | Population Mitochondria Different-Phenotype (%) [3]: 2% and 7% | Population Mitotic Cells (%) [3]: 14% and 11% | Population Normal (%) [3]: 97% and 98% | Population Pyknosed Nuclei (%) [3]: 8% and 7% | Population Tubulin-Different-Phenotype (%) [3]: 6% and 3% | Total Cell Count [3]: 335 and 126 | Population Apoptotic (%) [4]: 95% and 80% | Population Fragmented Nuclei (%) [4]: 23% and 14% | Population Healthy Nuclei (%) [4]: 67% and 79% | Population Hoechst High Intensity Objects (%) [4]: 3% | Population Membrane Permeable-Phenotype (%) [4]: 4% and 6% | Population Mitochondria Different-Phenotype (%) [4]: 2% | Population Normal (%) [4]: 96% | Population Pyknosed Nuclei (%) [4]: 9% and 6% | Population Tubulin-Different-Phenotype (%) [4]: 1% and 2% | Total Cell Count [4]: 263 and 159 | Population Apoptotic (%) [5]: 89% and 84% | Population Fragmented Nuclei (%) [5]: 21% and 19% | Population Healthy Nuclei (%) [5]: 70% and 73% | Population Hoechst High Intensity Objects (%) [5]: 2% and 3% | Population Membrane Permeable-Phenotype (%) [5]: 6% | Population Mitochondria Different-Phenotype (%) [5]: 3% and 5% | Population Mitotic Cells (%) [5]: 10% and 15% | Population Normal (%) [5]: 97% and 96% | Population Pyknosed Nuclei (%) [5]: 8% and 6% | Population Tubulin-Different-Phenotype (%) [5]: 2% and 3% | Total Cell Count [5]: 450 and 192 | Population Apoptotic (%) [6]: 88% and 96% | Population Fragmented Nuclei (%) [6]: 18% and 15% | Population Healthy Nuclei (%) [6]: 72% and 73% | Population Hoechst High Intensity Objects (%) [6]: 3% and 2% | Population Membrane Permeable-Phenotype (%) [6]: 6% and 8% | Population Mitochondria Different-Phenotype (%) [6]: 2% and 3% | Population Mitotic Cells (%) [6]: 11% and 3% | Population Normal (%) [6]: 96% and 97% | Population Pyknosed Nuclei (%) [6]: 9% and 11% | Population Tubulin-Different-Phenotype (%) [6]: 3% and 7% | Total Cell Count [6]: 387 and 248

C=CC(=O)N1CCC[C@@H](n2nc(C(=O)Nc3ccc(CC(=O)N(C)C)c(C)c3C)c3c(N)ncnc32)C1
Population Apoptotic (%) [1]: 31.58% and 48.15% | Population Fragmented Nuclei (%) [1]: 2.15% and 3.28% | Population Healthy Nuclei (%) [1]: 88.76% and 81.97% | Population Hoechst High Intensity Objects (%) [1]: 0% | Population Membrane Permeable-Phenotype (%) [1]: 1.08% and 0.67% | Population Mitochondria Different-Phenotype (%) [1]: 0.54% and 8.67% | Population Mitotic Cells (%) [1]: 68.42% and 51.85% | Population Normal (%) [1]: 100% | Population Pyknosed Nuclei (%) [1]: 9.09% and 14.75% | Population Tubulin-Different-Phenotype (%) [1]: 1.08% and 0% | Total Cell Count [1]: 418 and 183 | Population Apoptotic (%) [2]: 42.86% and 45.45% | Population Fragmented Nuclei (%) [2]: 1.65% and 3.24% | Population Healthy Nuclei (%) [2]: 88.47% and 84.86% | Population Hoechst High Intensity Objects (%) [2]: 0.23% and 0% | Population Mitotic Cells (%) [2]: 57.14% and 54.55% | Population Normal (%) [2]: 99.77% and 100% | Population Pyknosed Nuclei (%) [2]: 9.88% and 11.89% | Population Tubulin-Different-Phenotype (%) [2]: 0.27% and 3.82% | Total Cell Count [2]: 426 and 185 | Population Apoptotic (%) [3]: 37.21% and 57.14% | Population Fragmented Nuclei (%) [3]: 1.84% and 1.69% | Population Healthy Nuclei (%) [3]: 90.24% and 83.47% | Population Hoechst High Intensity Objects (%) [3]: 0.18% and 0% | Population Membrane Permeable-Phenotype (%) [3]: 0.41% and 2.54% | Population Mitochondria Different-Phenotype (%) [3]: 0.41% and 6.6% | Population Mitotic Cells (%) [3]: 62.79% and 42.86% | Population Normal (%) [3]: 99.82% and 100% | Population Pyknosed Nuclei (%) [3]: 7.92% and 14.83% | Population Tubulin-Different-Phenotype (%) [3]: 1.02% and 0% | Total Cell Count [3]: 544 and 236 | Population Apoptotic (%) [4]: 57.14% and 50% | Population Fragmented Nuclei (%) [4]: 2.56% and 2.27% | Population Healthy Nuclei (%) [4]: 87.18% and 86.82% | Population Hoechst High Intensity Objects (%) [4]: 0% | Population Membrane Permeable-Phenotype (%) [4]: 1.47% and 8.38% | Population Mitotic Cells (%) [4]: 42.86% and 50% | Population Normal (%) [4]: 100% | Population Pyknosed Nuclei (%) [4]: 10.26% and 10.91% | Population Tubulin-Different-Phenotype (%) [4]: 0.84% and 2.62% | Total Cell Count [4]: 546 and 220 | Population Apoptotic (%) [5]: 38.38% and 67.35% | Population Fragmented Nuclei (%) [5]: 2.8% and 4.6% | Population Healthy Nuclei (%) [5]: 87.64% and 82.86% | Population Hoechst High Intensity Objects (%) [5]: 0% | Population Membrane Permeable-Phenotype (%) [5]: 0.66% and 2.16% | Population Mitochondria Different-Phenotype (%) [5]: 0.11% and 7.41% | Population Mitotic Cells (%) [5]: 61.62% and 32.65% | Population Normal (%) [5]: 100% | Population Pyknosed Nuclei (%) [5]: 9.56% and 12.53% | Population Tubulin-Different-Phenotype (%) [5]: 0.66% and 0.31% | Total Cell Count [5]: 1036 and 391 | Population Apoptotic (%) [6]: 50.48% and 54.35% | Population Fragmented Nuclei (%) [6]: 1.98% and 2.5% | Population Healthy Nuclei (%) [6]: 87.11% and 83.12% | Population Hoechst High Intensity Objects (%) [6]: 0.1% and 0.31% | Population Membrane Permeable-Phenotype (%) [6]: 1.07% and 3.01% | Population Mitochondria Different-Phenotype (%) [6]: 0.12% and 6.02% | Population Mitotic Cells (%) [6]: 49.52% and 45.65% | Population Normal (%) [6]: 99.9% and 99.69% | Population Pyknosed Nuclei (%) [6]: 10.91% and 14.37% | Population Tubulin-Different-Phenotype (%) [6]: 0.95% and 1.5% | Total Cell Count [6]: 963 and 321
